Test results taken from ChEMBL document CHEMBL4400530, “Synthesis and structure-activity relationship studies of water-soluble β-cyclodextrin-glycyrrhetinic acid conjugates as potential anti-influenza virus agents” (Eur J Med Chem, 2019).
Converted amounts (≈) assume the structure as drawn. The source made the active and inactive calls. No cut-off for these calls is given here.

Legend:
[1] = test system: Human gammaherpesvirus 4; assay: Antiviral activity against EBV infected in human Raji cells assessed as reduction in viral genome copy numbers by qRT-PCR analysis; type: functional, organism-based; conditions: human gammaherpesvirus 4, Raji
[2] = test system: Human alphaherpesvirus 1; assay: Antiviral activity against […] Herpes simplex virus 1 KOS infected in African green monkey Vero cells assessed as reduction in viral titer after 72 hrs by crystal violet staining based assay; type: functional, organism-based; conditions: Human alphaherpesvirus 1, strain KOS
[3] = test system: Human alphaherpesvirus 1; assay: Antiviral activity against […] Herpes simplex virus 1 B2006 infected in African green monkey Vero cells assessed as reduction in viral titer after 72 hrs by crystal violet staining based assay; type: functional, organism-based; conditions: Human alphaherpesvirus 1, B2006, Vero
[4] = Lipophilicity, log P of the compound; type: physicochemical; conditions: octanol/water
Outline: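 Calculated value (AlogP, Ghose and Crippen octanol–water partition coefficient at 25 °C), computed in silico rather than measured.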

[5] = Solubility of the compound in water; type: physicochemical; conditions: buffer
[6] = test system: MDCK; assay: Cytotoxicity against MDCK cells assessed as effect on cell viability at 50 uM measured after 36 hrs by CellTiter-Glo assay; type: cell-based, Canis lupus familiaris; conditions: dog
Outline: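 MDCK cells (1 × 10⁴ per well) left to adhere 24 h at 37 °C, 5% CO₂. Medium then replaced with fresh medium containing compound at 50 μM, in triplicate. Controls received medium with 1% DMSO. Plates incubated 36 h at 37 °C, 5% CO₂, then viability read by CellTiter-Glo luminescence.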

[7] = test system: Influenza A virus; assay: Antiviral activity against Influenza A virus (A/WSN/33(H1N1)) infected in MDCK cells assessed as reduction in virus-induced cytopathic effect at 50 uM after 40 hrs by CellTiter-Glo assay; type: functional, organism-based; conditions: A/WSN/1933(H1N1)
Outline: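 MDCK cells seeded, grown overnight, then infected with A/WSN/33 (H1N1) at MOI 0.1 in DMEM with 1% FBS, 2 μg/mL TPCK-treated trypsin and test compound (final DMSO 1%). Compounds screened at a single 50 μM concentration. Incubation 40 h, then viability read by CellTiter-Glo luminescence. Oseltamivir positive control, DMSO negative control. Virus stock titres determined in MDCK cells by Reed and Muench.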

| Structure (SMILES) | EC50 [1] | Activity [6] | Activity [7] | also measured |
| --- | --- | --- | --- | --- |
| CC1(C)[C@@H](O[C@H]2O[C@H](C(=O)O)[C@@H](O)[C@H](O)[C@H]2O[C@@H]2O[C@H](C(=O)O)[C@@H](O)[C@H](O)[C@H]2O)CC[C@]2(C)[C@H]3C(=O)C=C4[C@@H]5C[C@@](C)(C(=O)O)CC[C@]5(C)CC[C@@]4(C)[C@]3(C)CC[C@@H]12 [GLYCYRRHIZIN] | 30 µM |  |  |  |
| CC(O)CNC(=O)[C@@]1(C)CC[C@]2(C)CC[C@]3(C)C(=CC(=O)[C@@H]4[C@@]5(C)CC[C@H](O)C(C)(C)[C@@H]5CC[C@]43C)[C@@H]2C1 (some centres not stated) |  |  |  | EC50 [2]: 4.95 µM; EC50 [3]: 4.95 µM |
| CC1(C)[C@@H](O)CC[C@]2(C)[C@H]3C(=O)C=C4[C@@H]5C[C@@](C)(C(=O)O)CC[C@]5(C)CC[C@@]4(C)[C@]3(C)CC[C@@H]12 [ENOXOLONE] | 4 µM |  |  | logP [4]: 6.75; solubility [5]: 10.6 µg/mL (≈ 22.5 µM) |
| CC1(C)[C@@H](O)CC[C@]2(C)[C@H]3C(=O)C=C4[C@@H]5C[C@@](C)(C(=O)NCc6cn(C[C@H]7O[C@@H]8O[C@H]9[C@H](O)[C@@H](O)[C@@H](O[C@H]%10[C@H](O)[C@@H](O)[C@@H](O[C@H]%11[C@H](O)[C@@H](O)[C@@H](O[C@H]%12[C@H](O)[C@@H](O)[C@@H](O[C@H]%13[C@H](O)[C@@H](O)[C@@H](O[C@H]%14[C@H](O)[C@@H](O)[C@@H](O[C@H]7[C@H](O)[C@H]8O)O[C@@H]%14CO)O[C@@H]%13CO)O[C@@H]%12CO)O[C@@H]%11CO)O[C@@H]%10CO)O[C@@H]9CO)nn6)CC[C@]5(C)CC[C@@]4(C)[C@]3(C)CC[C@@H]12 |  | Non-Toxic | Active |  |
| CC1(C)[C@@H](O)CC[C@]2(C)[C@H]3C(=O)C=C4[C@@H]5C[C@@](C)(C(=O)NCCOCCOCCOCCOCc6cn(C[C@H]7O[C@@H]8O[C@H]9[C@H](O)[C@@H](O)[C@@H](O[C@H]%10[C@H](O)[C@@H](O)[C@@H](O[C@H]%11[C@H](O)[C@@H](O)[C@@H](O[C@H]%12[C@H](O)[C@@H](O)[C@@H](O[C@H]%13[C@H](O)[C@@H](O)[C@@H](O[C@H]%14[C@H](O)[C@@H](O)[C@@H](O[C@H]7[C@H](O)[C@H]8O)O[C@@H]%14CO)O[C@@H]%13CO)O[C@@H]%12CO)O[C@@H]%11CO)O[C@@H]%10CO)O[C@@H]9CO)nn6)CC[C@]5(C)CC[C@@]4(C)[C@]3(C)CC[C@@H]12 |  | Non-Toxic | Active |  |
| CC(=O)OC[C@H]1O[C@@H]2O[C@H]3[C@H](O)[C@@H](O)[C@@H](O[C@H]4[C@H](O)[C@@H](O)[C@@H](O[C@H]5[C@H](O)[C@@H](O)[C@@H](O[C@H]6[C@H](O)[C@@H](O)[C@@H](O[C@H]7[C@H](O)[C@@H](O)[C@@H](O[C@H]8[C@H](O)[C@@H](O)[C@@H](O[C@H]1[C@H](O)[C@H]2O)O[C@@H]8CO)O[C@@H]7CO)O[C@@H]6CO)O[C@@H]5CO)O[C@@H]4CO)O[C@@H]3Cn1cc(CN2CCN(CCNC(=O)[C@@]3(C)CC[C@]4(C)CC[C@]5(C)C(=CC(=O)[C@@H]6[C@@]7(C)CC[C@H](O)C(C)(C)[C@@H]7CC[C@]65C)[C@@H]4C3)CC2)nn1 |  | Non-Toxic | inactive |  |
